Assay results published in ChEMBL document CHEMBL4196006, “Aryl thiosemicarbazones for the treatment of trypanosomatidic infections” (Eur J Med Chem, 2018).
The source made the active and inactive calls. The calls are words filed in the database; no cut-off is given here.

Test system: Trypanosoma cruzi
Experiment: Antitrypanosomal activity against Trypanosoma cruzi amastigote form infected in human U2OS cells assessed as parasite growth inhibition at 50 uM after 72 hrs relative to control
Assay type: functional
Conditions: for inhibition of growth at 50 µM: read-out: GI
Outline: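 U2OS monolayers grown for 24 h, then infected with tissue-derived trypomastigotes of T. cruzi Y strain. Compounds were added 24 h after infection at 50 μM (single-point) or in dose-response, with 72 h exposure. Plates were fixed, stained and analysed by high-content imaging; activity was normalized to infected and non-infected controls. Means of at least two experiments; benznidazole as reference.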

| SMILES | inhibition of growth at 50 µM [%] | growth inhibition (GI) |
| --- | --- | --- |
| Nc1nnc(-c2ccc(Cl)c(Cl)c2)s1 | 23.4 |  |
| COc1cccc(OC)c1-c1nnc(N)s1 | 27.1 |  |
| Nc1nnc(-c2ccc(OCc3ccc(Cl)c(Cl)c3)cc2)s1 | 14.5 |  |
| Nc1nnc(-c2cccc(-c3ccccc3)c2)s1 |  | inactive |
| Nc1nnc(-c2ccc(O)c(O)c2)s1 | 16.6 |  |
| Nc1nnc(-c2ccc(-c3ccccc3)cc2)s1 | 31.2 |  |
| Nc1nnc(-c2cccc(-c3ccc4c(c3)OCO4)c2)s1 |  | inactive |
| Nc1nnc(/C=C/c2ccccc2)s1 | 82 |  |
| COc1cc(-c2nnc(N)s2)cc(OC)c1OC |  | inactive |
| Nc1nnc(-c2cccc(Br)c2)s1 | 41.6 |  |
| COc1ccccc1-c1nnc(N)s1 |  | inactive |
| COc1ccc(-c2cccc(-c3nnc(N)s3)c2)cc1OC | 14.6 |  |
| COc1ccc(-c2nnc(N)s2)cc1OC | 30.2 |  |
| Nc1nnc(-c2ccco2)s1 |  | inactive |
